# PMC7416514 (Clinical & experimental metastasis, 2011)
# Where “and” joins values, the source holds several entries; their conditions need not be identical. Identical values can stand only once.
# Experiments:
# 231-BR cells [1] = test: 231-BR experimental brain metastasis prevention model; format: in vivo, nu/nu NRC mice; settings: for Micrometastases Mean: vehicle 239
# Procedure, shortened: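 Female nu/nu NRC mice, 5–7 weeks old, received 175,000 231-BR cells into the left cardiac ventricle. On day 3 they were randomised to test compound or vehicle (2% Cremophor EL, 2% N,N-dimethylacetamide in acidified pH 5 water). Brains were bisected sagittally; ten serial 10-micron sections every 300 microns through the right hemisphere were scored at 50×. Micro and large (>300 micron) lesions are given as mean per section, from two experiments combined, by mixed-model ANOVA with Dunnett adjustment.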
# [2] = Preliminary dose finding experiments; format: in vivo; settings: 75 mg/kg, intraperitoneally every other day, mice
# 231-BR cells [3] = test: MTT-based viability assay; format: cell-based; settings: Homo sapiens, 48 h, read-out: IC50 viability of 231-BR cells
# Procedure, shortened: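 231-BR cells in 10% FBS had continuous exposure to test compound over 1–100 nM for 48 h, then an MTT viability read-out. Viability is expressed as percent of vehicle control. There were three separate experiments with n = 4 per point; log10-transformed data went to mixed-model ANOVA with Dunnett post-hoc comparison.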
# [4] = Whole body autoradiography tissue uptake; format: in vivo, rats; settings: rat, single 12.5 mg/kg dose
# Procedure, shortened: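 Rats received a single dose of [14C]-labelled test compound and were sacrificed at timed points up to 24 h. Radioactivity in whole-body sections (brain, striatum, blood) was quantified by phosphoimager against 14C autoradiography standards. Results are μg equivalents/g tissue; limit of quantitation 0.051 μg equivalents/g.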
# TP53 mutant cells = settings: cited from earlier work
# 231-BR cells [5] = test: Survival study in 231-BR brain metastasis model; format: in vivo, nu/nu NRC mice; settings: 50 mg/kg
# 231-BR cells [6] = test: Western blot of apoptotic markers and phosphorylated Histone H3; format: cell-based, human
# Procedure, shortened: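 231-BR cells were treated with test compound at 5 or 10 nM for the indicated times, then lysed and run on SDS-PAGE with immunoblotting. Antibodies: PLK-1, phospho-histone H3, cleaved and total caspase 9, 8 and 3. Tubulin served as the loading control.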
# 231-BR cells [7] = test: Clonogenic survival assay with irradiation; format: cell-based, human; settings: 40 nM, 2 h prior to irradiation, surviving fraction of 0.1
# [8] = phase I study in 40 patients ref 6; cited from earlier work
compound,measurement,setting,value
C[C@@H](Oc1cc(-n2cnc3ccc(CN4CCN(C)CC4)cc32)sc1C(N)=O)c1ccccc1C(F)(F)F [GSK461364A],Micrometastases Mean,231-BR cells [1]; 25 mg/kg IP every other day for 27 days from day 3,177 lesions/ section
same,reduction in micrometastases vs vehicle,"231-BR cells [1]; 25 mg/kg, statistically insignificant",26%
same,Micrometastases Mean,231-BR cells [1]; 50 mg/kg IP every other day for 27 days from day 3,159 lesions/ section
same,decline in large brain metastases vs vehicle,"231-BR cells [1]; 50 mg/kg, treatment started 3 days post-injection",62%
same,toxicity in dose finding,[2],toxic causing acute weight loss
same,IC50,231-BR cells [3],~5 nM
same,"Tissue uptake, Brain",[4]; 0.5 h,3.192 μg equivalents/g tissue
same,"Tissue uptake, Brain (striatum)",[4]; 0.5 h,4.283 μg equivalents/g tissue
same,"Tissue uptake, Choroid plexus",[4]; 0.5 h,32.560 μg equivalents/g tissue
same,"Tissue uptake, Meninges",[4]; 0.5 h,10.305 μg equivalents/g tissue
same,"Tissue uptake, Blood (cardiac)","[4]; 0.5 h, listed as [^14C]GSK461364A, 12.5 mg/kg",2.4 μg equivalents/g tissue and 2.396^a μg equivalents/g tissue
same,Drug uptake in the brain or striatum,[4]; 30 min post-injection,3.2–4.3 μg equivalents/g of tissue
same,"Tissue uptake, Blood (cardiac)",[4]; 2 h,0.730 μg equivalents/g tissue
same,"Tissue uptake, Brain",[4]; 2 h,0.363 μg equivalents/g tissue
same,"Tissue uptake, Brain (striatum)",[4]; 2 h,0.522 μg equivalents/g tissue
same,"Tissue uptake, Choroid plexus",[4]; 2 h,9.734 μg equivalents/g tissue
same,"Tissue uptake, Meninges",[4]; 2 h,1.236 μg equivalents/g tissue
same,"Tissue uptake, Blood (cardiac)",[4]; 6 h,0.183 μg equivalents/g tissue
same,"Tissue uptake, Brain",[4]; 6 h,0.088 μg equivalents/g tissue
same,"Tissue uptake, Brain (striatum)",[4]; 6 h,0.225 μg equivalents/g tissue
same,"Tissue uptake, Choroid plexus",[4]; 6 h,2.790 μg equivalents/g tissue
same,"Tissue uptake, Meninges",[4]; 6 h,1.239 μg equivalents/g tissue
same,"Tissue uptake, Brain",[4]; 24 h,0.126 μg equivalents/g tissue
same,"Tissue uptake, Brain (striatum)",[4]; 24 h,0.288 μg equivalents/g tissue
same,"Tissue uptake, Choroid plexus",[4]; 24 h,2.342 μg equivalents/g tissue
same,"Tissue uptake, Meninges",[4]; 24 h,4.881 μg equivalents/g tissue
same,"Tissue uptake, Blood (cardiac)","[4]; 24 h, BLQ = <0.051 μg equivalents/g, 12.5 mg/kg",undetectable
same,"Tissue uptake, Blood (cardiac)","[4]; 24 h, BLQ = <0.051 μg equivalents/g, listed as [^14C]GSK461364A, 12.5 mg/kg",BLQ^b
same,Drug remaining in the brain,[4]; 24 h post-injection,0.13–0.29 μg equivalents/ g
same,sensitivity in TP53 mutant cells,TP53 mutant cells,increased sensitivity
same,prolonged survival,231-BR cells [5]; treatment started 3 days post-injection,17%
same,survival compared to the vehicle control group,"231-BR cells [5]; treatment started day 3, 7 or 14 post-injection",extended survival to the same extent
same,pHH3 levels (Western blot),231-BR cells [6]; 231-BR cells treated with 5 and 10 nM,increase in pHH3 levels
same,cleaved caspase 9 and cleaved caspase 3 (Western blot),231-BR cells [6]; 231-BR cells treated with 5 or 10 nM,Cleaved caspase 9 and cleaved caspase 3 were observed
same,dose enhancement factor,231-BR cells [7],1.5
same,limiting toxicities,[8],"neutropenia, thrombocytopenia and bone marrow suppression"
same,phospho-Histone H3 (pHH3) in circulating tumor cells,[8],Increased
